Molecules are shown by their SMILES. Activity calls are given as the source filed them. The rule behind the calls is not given here. A value given as a limit tells only on which side of the number the result lay.

The nature of series [1]: Inhibition of recombinant full-length Plasmodium falciparum 3D7 CLK3 using ULight-labelled CFFKNIVTPRTPPPSQGK as substrate measured after 1 hr by TR-FRET assay. The essentials:
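Peptide substrate plus cold ATP with serially diluted inhibitor, 37 °C for 1 h. Stopped with 30 mM EDTA and Eu-anti-phospho antibody (3 nM), 1 h RT, read 665 nm emission. Normalised to no-kinase/no-inhibitor wells; three independent experiments in triplicate, mean ± SEM.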
(TR-FRET usually uses a lanthanide donor and a delayed reading to cut background.)

Series [2] concerns Plasmodium falciparum. In words: Antimalarial activity against chloroquine-sensitive synchronized ring stage of Plasmodium falciparum 3D7 incubated for 48 to 52 hrs by SYBR green 1 dye based assay. Type of series: functional, organism-based.
The nature of series [3]: Distribution coefficient, log D of the compound at pH 7.4 by HPLC method. Type of series: physicochemical. To be noted: octanol/water.
The subject of series [4] is Plasmodium falciparum. Nature of the series: Antimalarial activity against Plasmodium falciparum isolate GB002 assessed as reduction in parasitemia at 10 times EC50 measured after 72 hrs. Type of series: functional, organism-based. The essentials:
(§1)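 Parasite reduction ratio setup: cryopreserved clinical isolates thawed and cultured at least one cycle (~48 h ± 2); new rings 0–3 h post-invasion taken as t = 0. […] 24 h arm: drug removed by two washes; 48 and 72 h arms: fresh drug every 24 h.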

Series [5] deals with Plasmodium falciparum. Nature of the series: Antimalarial activity against Plasmodium falciparum isolate GB0026 assessed as reduction in parasitemia at 10 times EC50 measured after 72 hrs. The class given is functional, organism-based. The essentials: as §1
Series [6] relates to Plasmodium falciparum. Nature of the series: Antimalarial activity against Plasmodium falciparum isolate GB0020 assessed as reduction in parasitemia at 1 to 10 times EC50 measured after 24 hrs relative to control. Details: scale not given: the % may be the effect or the level left. Type of series: functional. The essentials:
as §1

The subject of series [7] is Plasmodium falciparum. Nature of the series: Antimalarial activity against Plasmodium falciparum isolate GB0021 assessed as reduction in parasitemia at 1 to 10 times EC50 supplemented with fresh medium containing compounds every 24 hrs for 72 hrs relative to control. Details: scale not given: the % may be the effect or the level left. The class given is functional. Put shortly: as §1

In series [8] the test system is Plasmodium falciparum. Nature of the series: Antimalarial activity against Plasmodium falciparum isolate GB0020 assessed as reduction in parasitemia at 10 times EC50 measured after 72 hrs. The class given is functional, organism-based. The essentials: as §1
Series [9] has as its system Plasmodium falciparum. Nature of the series: Antimalarial activity against Plasmodium falciparum isolate GB0071 assessed as reduction in parasitemia at 1 to 10 times EC50 supplemented with fresh medium containing compounds every 24 hrs for 72 hrs relative to control. Type of series: functional. On the set-up: scale not given: the % may be the effect or the level left. Put shortly: as §1

The test system of series [10] is Plasmodium falciparum. In words: Antimalarial activity against Plasmodium falciparum isolate GB0006 assessed as reduction in parasitemia at 1 to 10 times EC50 supplemented with fresh medium containing compounds every 24 hrs for 72 hrs relative to control. On the set-up: scale not given: the % may be the effect or the level left. The class given is functional. The essentials:
as §1

Series [11] has as its system Plasmodium falciparum. In words: Antimalarial activity against Plasmodium falciparum isolate GB0048 assessed as reduction in parasitemia at 1 to 10 times EC50 supplemented with fresh medium containing compounds every 24 hrs for 72 hrs relative to control. On the set-up: scale not given: the % may be the effect or the level left. Type of series: functional. Put shortly: as §1

For series [12], the system named is Plasmodium falciparum. Nature of the series: Antimalarial activity against Plasmodium falciparum isolate GB0026 assessed as reduction in parasitemia at 1 to 10 times EC50 measured after 24 hrs relative to control. On the set-up: scale not given: the % may be the effect or the level left. The class given is functional. The essentials:
as §1

In series [13] the test system is Plasmodium falciparum. Nature of the series: Antimalarial activity against Plasmodium falciparum isolate GB002 assessed as reduction in parasitemia at 1 to 10 times EC50 measured after 24 hrs relative to control. The class given is functional. Details: scale not given: the % may be the effect or the level left. The essentials:
as §1

For series [14], the system named is Plasmodium falciparum. In words: Antimalarial activity against Plasmodium falciparum isolate GB0087 assessed as reduction in parasitemia at 1 to 10 times EC50 supplemented with fresh medium containing compounds every 24 hrs for 72 hrs relative to control. Type of series: functional. Details: scale not given: the % may be the effect or the level left. The essentials: as §1

Series [15] deals with Plasmodium falciparum. In words: Antimalarial activity against Plasmodium falciparum isolate GB0026 assessed as reduction in parasitemia at 1 to 10 times EC50 supplemented with fresh medium containing compounds every 24 hrs for 72 hrs relative to control. The class given is functional, organism-based. Put shortly:
as §1

The test system of series [16] is Plasmodium falciparum. Nature of the series: Antimalarial activity against Plasmodium falciparum isolate GB0020 assessed as reduction in parasitemia at 1 to 10 times EC50 supplemented with fresh medium containing compounds every 24 hrs for 72 hrs relative to control. The class given is functional, organism-based. The essentials: as §1
Series [17] concerns Plasmodium falciparum. Nature of the series: Antimalarial activity against Plasmodium falciparum isolate GB002 assessed as reduction in parasitemia at 1 to 10 times EC50 supplemented with fresh medium containing compounds every 24 hrs for 72 hrs relative to control. Type of series: functional, organism-based. The essentials:
as §1

Series [18] relates to Plasmodium falciparum. Nature of the series: Antimalarial activity against Plasmodium falciparum isolate GB0004 assessed as reduction in parasitemia at 1 to 10 times EC50 supplemented with fresh medium containing compounds every 24 hrs for 72 hrs relative to control. Type of series: functional. Put shortly: as §1

Usually IC50 stands for the point on the concentration scale where inhibition reaches its midpoint. In general, pIC50 refers to the IC50 on a negative log10 scale, so that one unit is a factor of ten. Usually logD stands for the decadic logarithm of the distribution of all forms, ionised or not, between an organic phase and buffer at a given pH. With `COc1ccccc1-c1cc2c(-c3ccc(C(=O)O)c(C(C)C)c3)ccnc2[nH]1`, in [1], the IC50 stood at 79 nM and the pIC50 was found to be 7.1. The EC50 in the series with Plasmodium falciparum [2] (read-out: EC50) came out at 1460 nM. In addition, in the series on Plasmodium falciparum [2] (read-out: pEC50 (converted)), the EC50 is 1580 nM. Moreover, the pH-dependent lipophilicity (logD) in [3] stood at 2.45.

Consider `CCN(CC)Cc1ccc(OC)c(-c2cc3c(-c4ccc(C(C)C)c(C(=O)O)c4)ccnc3[nH]2)c1`, for which, in series [1], the IC50 worked out at 1380 nM and the pIC50 came out at 4.9.

On to `CCN(CC)Cc1cccc(-c2cc3c(-c4ccc(C(=O)O)c(C(C)C)c4)ccnc3[nH]2)c1`, for which, in series [1], the IC50 is 25 nM and the pIC50 worked out at 7.6. In addition, the EC50 in the series on Plasmodium falciparum [2] (read-out: EC50) is 309 nM. Moreover, the logD in series [3] stood at 0.8.

For the compound `COc1ccc(CN2CCCC2)cc1-c1cc2c(-c3ccc(C(=O)O)c(C(C)C)c3)ccnc2[nH]1`, in series [1], the IC50 was found to be 38 nM and the negative logarithm of the IC50 (pIC50) stood at 7.4. The EC50 in the series with Plasmodium falciparum [2] (read-out: EC50) is 382 nM. Also, in series [3], the logD turned out to be 2.43.

On to `CCN(CC)Cc1ccc(OC)c(-c2cc3c(-c4cccc(C(C)C)c4)ccnc3[nH]2)c1`, for which, in series [1], the IC50 came to 1300 nM and the pIC50 turned out to be 6. Besides, the pH-dependent lipophilicity (logD) in series [3] is 4.45.

For `COc1ccc(CN)cc1-c1cc2c(-c3ccc(C(=O)O)c(C(C)C)c3)ccnc2[nH]1`, in [1], the half-inhibitory concentration (IC50) is 76 nM and the pIC50 is 7.1. Also, the EC50 in the series with Plasmodium falciparum [2] (read-out: EC50) is 2800 nM. For the same compound, the EC50 in the series on Plasmodium falciparum [2] (read-out: pEC50 (converted)) was 2510 nM. Moreover, the logD in [3] amounted to 0.61.

`COc1ccc(CN2CCOCC2)cc1-c1cc2c(-c3ccc(C(=O)O)c(C(C)C)c3)ccnc2[nH]1`: in [1], the IC50 was 9 nM and the negative logarithm of the IC50 (pIC50) came to 8.

On to `CCN(CC)Cc1ccc(O)c(-c2cc3c(-c4ccc(C(=O)O)c(C(C)C)c4)ccnc3[nH]2)c1`, for which, in [1], the IC50 came to 22 nM and the pIC50 was 7.7. The EC50 in the series with Plasmodium falciparum [2] (read-out: EC50) was found to be 3530 nM. Moreover, the logD in [3] was 0.59.

Turning to `COc1ccc(CN(C)C)cc1-c1cc2c(-c3ccc(C(=O)O)c(C(C)C)c3)ccnc2[nH]1`, in series [1], the 50% inhibitory concentration (IC50) was determined as 29 nM and the pIC50 came to 7.5. In addition, the EC50 in the series on Plasmodium falciparum [2] (read-out: EC50) was 457 nM. Further, the logD in series [3] was 0.85.

As for `CCN(CC)Cc1ccc(OC)c(-c2cc3c(-c4ccc(-c5nnn[nH]5)c(C(C)C)c4)ccnc3[nH]2)c1`, in [1], the IC50 was determined as 19 nM and the negative logarithm of the IC50 (pIC50) turned out to be 7.7. The logD in series [3] was 0.93.

As for `CCc1nc(N)nc(N)c1-c1ccc(Cl)cc1` [PYRIMETHAMINE], the result in the series on Plasmodium falciparum [4], in the series on Plasmodium falciparum [5] and in the series with Plasmodium falciparum [8] was inactive. For the same compound, the EC50 with Plasmodium falciparum [2] (read-out: EC50) amounted to 18 nM. In addition, the Activity in the series on Plasmodium falciparum [6] is 45%; in the series on Plasmodium falciparum [7], “>=70%”; in the series on Plasmodium falciparum [9], “>=70%”; in the series with Plasmodium falciparum [10], “>=70%”; in the series with Plasmodium falciparum [11], “>=70%”; in the series with Plasmodium falciparum [12], 36%. The Activity in the series on Plasmodium falciparum [13] is on record as 64%; with Plasmodium falciparum [14], “>=70%”.

As for `CCN(CC)Cc1ccc(OC)c(-c2cc3c(-c4ccc(C(=O)O)c(C)c4)ccnc3[nH]2)c1`, in [1], the IC50 was 24 nM. For the same compound, the pIC50 in series [1] worked out at 7.6. The EC50 in the series on Plasmodium falciparum [2] (read-out: EC50) is 1180 nM; in the series with Plasmodium falciparum [2] (read-out: pEC50 (converted)) it was 2510 nM. In [3], this compound came in with a logD of 0.66.

On to `CCN(CC)Cc1ccc(OC)c(-c2cc3c(-c4ccc(C(=O)O)c(C(C)C)c4)ccnc3[nH]2)c1`, for which the IC50 in [1] was found to be 40 nM. Moreover, the pIC50 in series [1] was found to be 7.4. Also, the result with Plasmodium falciparum [15], with Plasmodium falciparum [7], in the series with Plasmodium falciparum [16], in the series on Plasmodium falciparum [17], in the series on Plasmodium falciparum [18] and with Plasmodium falciparum [9] was Active. The outcome with Plasmodium falciparum [10], with Plasmodium falciparum [11] and with Plasmodium falciparum [14] was Active. The compound further came in with a logD in [3] of 0.93.

Regarding `CCN(CC)Cc1ccc(OC)c(-c2cc3c(-c4ccc(C(=O)O)cc4)ccnc3[nH]2)c1`, in [1], the half-inhibitory concentration (IC50) stood at 34 nM and the pIC50 was found to be 7.5. In addition, the EC50 in the series with Plasmodium falciparum [2] (read-out: EC50) stood at 3270 nM. For the same compound, in series [3], the logD came out at 0.65.

Take `CCN(CC)Cc1cccc(-c2cc3c(-c4ccc(C(=O)O)c(C(C)C)c4)ccnc3[nH]2)c1OC`: in [1], the IC50 was found to be 17 nM and the pIC50 is reported as 7.7. Moreover, the EC50 with Plasmodium falciparum [2] (read-out: EC50) stood at 3170 nM. The EC50 with Plasmodium falciparum [2] (read-out: pEC50 (converted)) is 2510 nM. The compound also registered a logD in [3] of 0.74.

As to `CCOC(=O)c1ccc(-c2ccnc3[nH]c(-c4cc(CN(CC)CC)ccc4OC)cc23)cc1C(C)C`, in [1], the IC50 turned out to be 390 nM and the pIC50 came out at 6.4. Further, the logD in [3] is 2.45.
